Measured values: ChEMBL document CHEMBL2146413, “Mammalian multidrug resistance lipopentasaccharide inhibitors from Ipomoea alba seeds” (J Nat Prod, 2012)
≈ marks a conversion by molar mass, not a printed value.

Legend:
[1] = tested on: MDR; test: Inhibition of MDR in vinblastine-sensitive human MCF7 cells assessed as decrease in vinblastine IC50 at 25 ug/mL after 72 hrs by SRB assay; assay type: cell-based
Outline: (§1)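 Vinblastine (0.00064−10 μg/mL) was given with or without glycolipid at 25 or 5 μg/mL for 72 h at 37 °C, 5% CO2, then read by SRB assay. Vinblastine IC50 came from a semilog plot. Reversal fold = IC50 of vinblastine alone / IC50 with glycolipid. Reserpine 5 μg/mL served as positive control. Values are mean ± SD of three independent experiments.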

[2] = tested on: MCF7; test: Cytotoxicity against vinblastine-reasistant human MCF7 cells after 72 hrs by SRB assay; assay type: functional, cell-based; settings: MCF7, 72 h
Outline: (§2)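 Log-phase cells in RPMI 1640 + 10% FBS, 37 °C, 5% CO2, exposed in triplicate to 0.2−25 μg/mL test sample for 72 h. Growth read by sulforhodamine B. IC50 = concentration giving 50% inhibition of control growth, taken from a semilog plot of concentration against % growth inhibition. Vinblastine served as positive control. Resistant line MCF-7/Vin was kept with or without 0.192 μg/mL vinblastine.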

[3] = tested on: MCF7; test: Cytotoxicity against vinblastine-sensitive human MCF7 cells after 72 hrs by SRB assay; assay type: functional, cell-based; settings: MCF7, 72 h; outline: as §2
[4] = tested on: MDR; test: Inhibition of MDR in vinblastine-resistant human MCF7 cells assessed as decrease in vinblastine IC50 at 25 ug/mL after 72 hrs by SRB assay; assay type: cell-based; outline: as §1
[5] = tested on: MDR; test: Inhibition of MDR in drug-sensitive human MCF7 cells assessed as decrease in vinblastine IC50 at 25 ug/mL after 72 hrs by SRB assay; assay type: cell-based; outline: as §1
[6] = tested on: MCF7; test: Cytotoxicity against drug-sensitive human MCF7 cells after 72 hrs by SRB assay; assay type: functional, cell-based; settings: MCF7, 72 h; outline: as §2
[7] = tested on: MDR; test: Inhibition of MDR in drug-sensitive human MCF7 cells assessed as decrease in vinblastine IC50 at 5 ug/mL after 72 hrs by SRB assay; assay type: cell-based; outline: as §1
[8] = tested on: MDR; test: Inhibition of MDR in vinblastine-resistant human MCF7 cells assessed as decrease in vinblastine IC50 at 5 ug/mL after 72 hrs by SRB assay; assay type: cell-based; outline: as §1
[9] = tested on: MDR; test: Inhibition of MDR in vinblastine-sensitive human MCF7 cells assessed as decrease in vinblastine IC50 at 5 ug/mL after 72 hrs by SRB assay; assay type: cell-based; outline: as §1

Compound | fold change (FC) [1] | IC50 [2] [µg/mL] | IC50 [3] [µg/mL] | fold change (FC) [4] | fold change (FC) [5] | IC50 [6] [µg/mL] | fold change (FC) [7] | fold change (FC) [8] | fold change (FC) [9]
C/C=C(\C)C(=O)O[C@H]1[C@H](O[C@H]2[C@@H]3O[C@H]4[C@H](O[C@@H](CCCCC)CCCCCCCCCC(=O)O[C@H]2[C@H](O)[C@@H](CO[C@@H]2O[C@H](C)[C@@H](O)[C@H](OC(=O)/C(C)=C/C)[C@H]2O[C@@H]2O[C@@H](C)[C@H](O)[C@@H](O)[C@H]2O)O3)O[C@H](C)[C@@H](O)[C@@H]4O)O[C@@H](C)[C@H](O)[C@H]1O [ALBINOSIDE III] | > 1690 | > 20 | > 20 | > 2140 | > 73.4 | > 20 | – | – | –
CCC[C@H]1CCCCCCCCCC(=O)O[C@H]2[C@H](O[C@H]3[C@H](OC[C@H]4O[C@@H](O[C@H]5[C@H](O1)O[C@H](C)[C@@H](O)[C@@H]5O)[C@H](O[C@@H]1O[C@@H](C)[C@H](OC(C)=O)[C@@H](O)[C@H]1O)[C@@H](O)[C@@H]4O)O[C@H](C)[C@@H](O)[C@@H]3O)O[C@@H](C)[C@H](OC(=O)[C@H](C)[C@@H](C)O)[C@H]2O [ALBINOSIDE I] | 4.2 | > 20 | > 20 | 3.1 | 2.1 | > 20 | – | – | –
COC(=O)[C@H]1[C@H]2C[C@@H]3c4[nH]c5cc(OC)ccc5c4CCN3C[C@H]2C[C@@H](OC(=O)c2cc(OC)c(OC)c(OC)c2)[C@@H]1OC | – | – | – | – | – | – | 15.7 | 4.4 | 29.2
CC[C@]1(O)C[C@@H]2CN(CCc3c([nH]c4ccccc34)[C@@](C(=O)OC)(c3cc4c(cc3OC)N(C)[C@H]3[C@@](O)(C(=O)OC)[C@H](OC(C)=O)[C@]5(CC)C=CCN6CC[C@]43[C@@H]65)C2)C1 [VINBLASTINE] | – | 1.37 (≈ 1.69 µM) | – | – | – | 0.047 (≈ 0.058 µM) | – | – | –
C/C=C(\C)C(=O)O[C@H]1[C@@H]2O[C@H]3[C@H](O[C@@H](CCC)CCCCCCCCCC(=O)O[C@@H]4[C@@H](O)[C@H](C)O[C@@H](O[C@@H]5[C@@H](O[C@@H]6O[C@@H](C)[C@H](O)[C@@H](O)[C@H]6O)[C@H](O[C@H]([C@H]1O)[C@H](C)O2)O[C@H](C)[C@H]5OC(=O)/C(C)=C/C)[C@@H]4O)O[C@H](C)[C@@H](O)[C@@H]3O [ALBINOSIDE II] | 1.3 | > 20 | > 20 | 2.6 | 1.9 | > 20 | – | – | –
